The source made the active and inactive calls. The calls are words filed in the database; no cut-off is given here.
Assays:
HaCaT [1] = assay: Activation of mitochondrial cytochrome C oxidase in human HaCaT lysate at 0.87 to 7 uM using equine cardiac cytochrome C substrate by spectrophotometry
In short: (§1)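 Lysis in HEPES buffer (20 mM HEPES, 0.1% Triton, 1 mM EDTA). Lysates were Bradford-adjusted to 2 mg/mL. v0 was taken without substrate, then 50 μM reduced cytochrome c was added. Loss was read at 550 nm over 90 s. Slopes gave U/μg. Activity was expressed as % of the DMSO 0.1% control; n=3, mean ± SD, paired t test.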

HaCaT [2] = assay: Induction of mitochondrial biogenesis in human HaCaT cells assessed as ratio of mitochondrial COX2 to UCP2 gene quantity at 1.75 to 7 uM by qPCR; assay type: functional, cell-based
In short: (§2)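 HaCaT cells were treated as for the oxidase assay, but for 48 h. Lysis in Tris 10 mM/EDTA 1 mM/NaOAc 0.3 M/SDS 1%, then phenol DNA extraction. SYBR Green qPCR ran 45 cycles at 60 °C with calibration curves from serial DNA dilutions. Mitochondrial 16S or cox2 DNA was quantified relative to nuclear ucp-2 DNA and normalized to untreated cells; biogenesis was taken as a ratio >1. n=3, mean ± SD, paired t test.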

HaCaT [3] = assay: Induction of mitochondrial biogenesis in human HaCaT cells assessed as mitochondrial 16S rRNA level by qPCR; assay type: functional, cell-based; in short: as §2
HaCaT [4] = assay: Activation of mitochondrial cytochrome C oxidase in human HaCaT lysate at 0.81 uM using equine cardiac cytochrome C substrate by spectrophotometry; in short: as §1
HaCaT [5] = assay: Activation of mitochondrial cytochrome C oxidase in human HaCaT lysate using equine cardiac cytochrome C substrate by spectrophotometry relative to resveratrol
HaCaT [6] = assay: Activation of mitochondrial cytochrome C oxidase in human HaCaT lysate at 50 uM using equine cardiac cytochrome C substrate by spectrophotometry; in short: as §1

Structure (SMILES): O=C(C[C@](O)(Cc1ccc(O)cc1)C(=O)O)OCc1ccc(O[C@@H]2O[C@H](CO)[C@@H](O)[C@H](O)[C@H]2O)cc1
- Activity (HaCaT [1]): inactive
- Activity (HaCaT [2]): inactive
- Activity (HaCaT [3]): inactive

Structure (SMILES): O=C(C[C@](O)(Cc1ccc(O)cc1)C(=O)OCc1ccc(O[C@@H]2O[C@H](CO)[C@@H](O)[C@H](O)[C@H]2O)cc1)OCc1ccc(O[C@@H]2O[C@H](CO)[C@@H](O)[C@H](O)[C@H]2O)cc1
- Activity (HaCaT [1]): 158%
- Activity (HaCaT [4]): Active
- fold change (FC) (HaCaT [5]): 60
- Activity (HaCaT [2]): inactive
- Activity (HaCaT [3]): inactive

Structure (SMILES): O=C(O)C[C@](O)(Cc1ccc(O)cc1)C(=O)O
- Activity (HaCaT [4]): Active
- fold change (FC) (HaCaT [5]): 60
- Activity (HaCaT [2]): inactive
- Activity (HaCaT [3]): inactive

Structure (SMILES): Oc1ccc(/C=C/c2cc(O)cc(O)c2)cc1
- Activity (HaCaT [6]): 138%

Structure (SMILES): O=C(/C=C/c1ccccc1)O[C@@H]1[C@@H](O)[C@H](O[C@@](CC(=O)OCc2ccc(O[C@@H]3O[C@H](CO)[C@@H](O)[C@H](O)[C@H]3O)cc2)(Cc2ccc(O)cc2)C(=O)OCc2ccc(O[C@@H]3O[C@H](CO)[C@@H](O)[C@H](O)[C@H]3O)cc2)O[C@H](CO)[C@H]1O
- Activity (HaCaT [1]): inactive

Source: ChEMBL document CHEMBL1799945, “Glucosyloxybenzyl eucomate derivatives from Vanda teres stimulate HaCaT cytochrome c oxidase” (J Nat Prod, 2011)
